APP 5'UTR act: APP 5'UTR luciferase reporter activation; SH-SY5Y APP 5'UTR luciferase reporter, luminescence; zero percent = DMSO vehicle wells; activation, % at 2 µM; actives 1% (n = 190,000); AID 1276;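 active = activation above a set limit, based on mean plus 3 SD of controls, cut at about 140% in these data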
STAT3 act: increases IL-6 driven STAT3 reporter signal; U3A cells, IL-6 STAT3-luciferase reporter, luminescence; 100% = signal with IL-6 EC80 alone; activation (% of control), % at 5.6 µM; actives 0.91% (n = 190,000);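 active = activation above the screen-wide mean of compound activation plus 3 SD, cut at about 130% in these data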;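 also: 0% = background luminescence of wells with medium and substrate only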
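Material: STAT3-luciferase reporter U3A cells; Probe or stimulus: IL-6 (33 ng/mL); Incubation: compound pre-incubation 1 h before IL-6, then 6 h stimulation at 37 °C; Technique: luminescence from STAT3-driven luciferase reporter; Evaluation: % activation versus median of IL-6-stimulated wells; Controls: IL-6-only high control.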
NF-kB neuron act: raises NF-kB expression in human neuronal cells. NF-kB reporter expression; stronger effect = higher value. fold change at 12.5 µM. actives 1.6% (n = 190,000); in the data active = fold change above about 3.3
STAT1 blocker: reduces IFN-gamma driven STAT1 reporter signal; NIH 3T3 STAT1-luciferase reporter, luminescence; inhibition, % at 5.5 µM; actives 0.35% (n = 200,000); AID 920;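 active = inhibition above a set limit, the mean inhibition across all tested compounds plus 3 SD, cut at about 34% in these data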;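 also: 0% = IFN-gamma with DMSO and 100% = IFN-gamma with 300 µM nifuroxazide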
STAT1 act: increases IFN-gamma driven STAT1 reporter signal; NIH 3T3 STAT1-luciferase reporter, luminescence; 100% = IFN-gamma alone, no compound; activation (% of control), % at 5.5 µM; actives 2.6% (n = 200,000); AID 932;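 active = activation above the screen-wide mean activation plus 3 SD, cut at about 130% in these data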;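 also: raw ratio to IFN-gamma control signal so 100% means no change and 0% no light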
STAT3 inh: reduces IL-6 driven STAT3 reporter signal; U3A cells, IL-6 STAT3-luciferase reporter, luminescence; host cell line lacks STAT1; inhibition, % at 5.5 µM; actives 0.89% (n = 190,000);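 active = inhibition above the mean inhibition across all screened compounds plus 3 SD, cut at about 44% in these data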;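 also: 0% = DMSO only wells and 100% = 100 µM nifuroxazide control wells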
STAT1 act conf: STAT1 activation, confirmation assay. shares compounds with STAT1 act. NIH 3T3 STAT1-luciferase reporter, IFN-gamma potentiation, luminescence; 100% = IFN-gamma EC80 alone, no compound. activation (% of control), % at 5.7 µM. actives 97% (n = 1,200). AID 1262;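 active = activation above a set limit carried over from the earlier primary STAT1 screen, cut at about 140% in these data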;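 also: simple ratio to median IFN-gamma plus DMSO wells so 0% means no light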
NFkB act STAT1ct: activates NF-kappaB, counter-screen to STAT1 activators | shares compounds with STAT1 act | HEK293T NF-kB luciferase reporter, TNF-alpha stimulated, luminescence; 100% = TNF-alpha with vehicle only | activation (% of control), % at 5.7 µM | actives 43% (n = 1,200);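 active = activation above the mean of solvent-only control wells plus 3 SD, set per campaign, cut at about 130% in these data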;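 also: TNF-alpha given at a submaximal dose yielding about 80% of full reporter signal; values are well signal over median control so 100% means no change and 0% no light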
STAT3 act 2: activates human STAT3, counter-screen to STAT1 activators | shares compounds with STAT1 act | U3A cells STAT3-luciferase reporter, IL-6, luminescence; cells lack STAT1; 100 = IL-6 alone, no compound effect | activation (% of control), % at 5.7 µM | actives 46% (n = 1,200) | AID 1316;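 active = activation above the solvent-only control well mean plus 3 SD, set per plate batch, cut at about 110% in these data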;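 also: 0% = no luminescence and 100% = median IL-6 plus DMSO wells; higher means more STAT3 reporter activation so hits are non-selective activators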
Active calls of the source: *; nt = not tested or not shown. Rows were chosen to be rich in hits. Some 4.9% of all compounds tested hit in one or more screens of this group.

SMILES	APP 5'UTR act	STAT3 act	NF-kB neuron act	STAT1 blocker	STAT1 act	STAT3 inh	STAT1 act conf	NFkB act STAT1ct	STAT3 act 2
CCOC(=O)c1sc2nc(NC(=O)C(C)(C)C)sc2c1C	126.5	97.2	0.9	-63.4	156.8*	8.6	202.0*	134.3*	102.1
CC1=NN(C(=O)c2ccc(C)o2)C(O)(c2ccccc2)C1 (stereo not drawn)	48.7	107.5	1.03	-66.8	158.7*	-6.1	108.8	102.6	94.1
CCCCOC(=O)Nc1ccc2c(C)cc(=O)oc2c1	137.7*	89.8	5.82*	-72.0	166.1*	15.1	196.6*	143.8*	103.7
O=C(Nc1nc2c(s1)CCCC2)c1ccc(Br)s1	146.1*	86.2	6.08*	-73.9	165.9*	20.6	256.3*	138.3*	103.7
CCOc1ccc2oc(C(=O)NCC(C)(C)CN(C)C)c(C)c2c1	-14.2	108.3	1.1	-6.2	105.4	-5.9	nt	nt	nt
C=CCn1c(=O)c(C(=O)Nc2ccccc2S(N)(=O)=O)c(O)c2ccccc21	46.4	130.7	3.15	-79.0	170.6*	-33.5	186.9*	129.1	146.0*
COc1ccc(CNc2ccc3c(c2)nc(C)n3C)cc1	85.1	92.2	1.72	-55.4	150.6*	11.4	168.3*	127.1	115.5*
CC(Sc1ccccc1)C(=O)NN=C1CCN(C)CC1 (stereo not drawn)	18.3	91.4	1.07	5.2	95.6	12.1	nt	nt	nt
CC(=O)Oc1ccc(Cl)cc1/C=C/c1cc(OC(C)=O)c2ccccc2n1	-1.1	118.9	1.11	2.1	100.2	-26.6	nt	nt	nt
CCOC(=O)c1sc(-c2ccc(F)cc2)cc1N	95.4	103.9	2.06	-27.2	125.2	-4.4	nt	nt	nt
COc1ccc2c(c1)Cc1sc(NC(=O)c3ccco3)nc1-2	186.1*	82.6	3.85*	-97.2	188.9*	23.5	199.0*	147.4*	104.1
Cc1ccn2c(c1)nc(=S)n2C(=O)c1ccco1	161.4*	102.4	8.52*	-128.7	216.8*	1.0	193.1*	151.8*	122.0*
Cc1nccn1-c1cc(C(C)(C)C)nc2c(-c3ccccc3)cnn12	-16.3	100.0	0.88	-7.0	106.2	-0.1	nt	nt	nt
O=C(CN(Cc1ccc(F)cc1)S(=O)(=O)c1ccc(S(=O)(=O)N2CCOCC2)cc1)Nc1ccccc1	2.2	92.0	1	9.3	91.7	7.4	nt	nt	nt
CCn1nc(C)c(NC(=O)Nc2cccc(Cl)c2Cl)c1C	2.2	95.5	1.11	10.6	88.6	10.5	nt	nt	nt
C=CCNc1nc(-c2cc3ccccc3o2)cs1	210.1*	79.8	7.54*	-93.7	185.3*	19.7	225.5*	86.4	84.6
CC(C)=NNc1nc2c(c(=O)n(C)c(=O)n2C)n1CCc1ccccc1	4.0	88.7	0.85	-0.9	99.3	17.1	nt	nt	nt
CC(=O)Nc1ccc(N=Nc2ccc(O)cc2)cc1	80.8	93.0	9.15*	-58.7	152.2*	6.0	154.8*	124.2	110.7*
Cc1ccc(C(=O)Nc2nnc(COc3ccccc3)s2)cc1	16.0	101.7	1.23	-5.6	103.6	2.5	nt	nt	nt
O=S1(=O)N=C(Nc2nc3c(s2)CCCC3)c2ccccc21	123.3	96.3	6.15*	-54.1	152.1*	5.8	194.0*	128.9	125.8*
COc1ccc(C(=O)n2c(-c3ccco3)nc3ccccc32)cc1	-50.1	102.7	1.28	-11.2	110.2	-2.4	nt	nt	nt
CC(NC(=O)CCN1C(=O)c2ccccc2C1=O)c1ccc2c(c1)CCCC2 (stereo not drawn)	-10.0	87.8	1.22	7.2	95.4	13.0	nt	nt	nt
O=C1C(=O)N(C2CCCC2)C(=O)N1Cc1c(F)cccc1Cl	10.2	108.9	1.12	12.2	87.4	-8.9	nt	nt	nt
CCOC(=O)c1c(-c2ccc(C)o2)csc1NC(=O)COC(=O)c1ccc(NC(N)=O)cc1	-8.1	84.5	0.78	-8.5	107.8	19.0	nt	nt	nt
Clc1ccccc1OCc1nc(-c2ccccn2)no1	171.2*	85.0	6.48*	-74.4	167.9*	21.2	225.2*	120.2	103.3
SMILES	APP 5'UTR act	STAT3 act	NF-kB neuron act	STAT1 blocker	STAT1 act	STAT3 inh	STAT1 act conf	NFkB act STAT1ct	STAT3 act 2
O=C(NCc1cccs1)c1ccc(N2CCCC2=O)cc1	-3.9	100.7	1.43	-7.0	106.5	5.1	nt	nt	nt
Cc1cccc2cc(CNCC3CCCO3)c(Cl)nc12 (stereo not drawn)	-4.9	93.3	1.17	-0.4	98.7	10.2	nt	nt	nt
CN(C)CCCNC(=O)c1cc2sc3ccccc3c2s1	-4.8	101.9	1.38	-6.9	106.3	3.7	nt	nt	nt
O=c1c(C=NCCN2CCNCC2)c(-c2ccccc2)[nH]n1-c1ccc([N+](=O)[O-])cc1	8.0	111.0	1.84	-74.6	167.9*	-12.3	145.4*	125.1	120.2*
COc1ccc(-c2nc3ccc([N+](=O)[O-])cc3[nH]2)cc1	160.4*	79.2	8.66*	-93.2	181.9*	27.4	251.3*	131.1	98.1
CC(=O)c1cccc(N/C=C\C(=O)c2ccc(C)cc2)c1	154.8*	80.5	6.71*	-89.5	180.0*	25.5	211.0*	111.0	95.7
CCCCNS(=O)(=O)c1ccc(NC(=O)Cc2ccccc2[N+](=O)[O-])cc1	-5.0	120.0	1.19	8.0	91.2	-17.4	nt	nt	nt
CCOC(=O)c1sc2nc(-c3cccnc3)ccc2c1N	155.9*	92.8	8.16*	-85.3	176.3*	10.7	251.2*	140.5*	114.7*
CCc1ccc(NC(=O)c2noc3c2CCCCC3)cc1	201.5*	101.6	4.48*	-66.8	164.5*	4.7	218.9*	144.0*	111.8*
COc1cccc(-c2noc(-c3ccoc3C)n2)c1	109.4	84.4	2.92	-66.8	159.9*	27.2	192.0*	134.3*	110.8*
CN(C)CCCNC(CC(=O)Nc1cccc([N+](=O)[O-])c1)C(=O)O (stereo not drawn)	-7.4	100.4	1.13	4.2	98.2	-3.0	nt	nt	nt
N/C(=N\OC(=O)COc1cc(Cl)c(Cl)cc1Cl)c1ccccn1	161.2*	98.8	5.39*	-66.5	159.3*	8.3	192.2*	142.6*	112.9*
Cc1ccc(N=Cc2sc(O)c3ccccc23)cc1	192.8*	128.8	13.1*	-114.9	202.3*	-32.7	322.8*	153.2*	121.3*
O=C(c1cccc(S(=O)(=O)Nc2ccccc2F)c1)N1CCN(c2ccccc2F)CC1	11.8	98.0	1.18	0.1	99.2	4.9	nt	nt	nt
CN(C)c1ccc(/C=N/NC(=O)c2ccco2)cc1	110.4	93.2	5.56*	-67.4	160.3*	9.0	173.7*	114.2	105.4

Screening data deposited in PubChem by several laboratories.
